Diaph act CS – activates diaphorase or chemically reduces, flagging diaphorase assay artifacts. Diaphorase/resazurin coupled assay, resorufin fluorescence, 16 min; stronger effect = higher value; 1 = vehicle wells, 0 = NADH-free wells. activation factor at 20 µM. 190,000 compounds, 0.005% hits. AID 1229;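 active means diaphorase activity raised at least twofold by the compound at 20 µM; inactive means activation factor below 2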
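Test system: Clostridium kluyveri diaphorase, purified enzyme. Buffer or medium: 50 mM HEPES pH 7.4 buffer plus MgCl2 and Tween 20. Also added: 0.114 mM NADH and 0.1 mM resazurin, final amounts. Dosing: compound 20 µM once, DMSO 1%. Schedule: 16 min enzyme reaction, ambient temperature. Detection: fluorescence of resorufin, 544 nm excitation, 590 nm emission.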
Diaphorase inh – counter-screen for diaphorase-based assays: diaphorase inhibitors and chemical oxidizers | inhibition, % at 20 µM | AID 1217 | 190,000 compounds, 0.69% hits | diaphorase resazurin-to-resorufin fluorescence, NADH, 16 min; bacterial (C. kluyveri) enzyme, not human;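 active means primary screen inhibition at 20 µM above a set limit, cut at about 50% in these data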;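 further: plate controls were DMSO with full reaction for no effect and wells lacking NADH for full effect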
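Assay system: diaphorase enzyme from Clostridium kluyveri; Input: enzyme working solution with 0.14 U/mL diaphorase; Timing: 16 min at room temperature; Technique: resorufin fluorescence, excitation 544 nm, emission 590 nm; Benchmarks: positive control minus NADH, DMSO neutral control.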
L major viab – reduces viability of Leishmania major promastigotes. 200,000 compounds, 9% hits. inhibition, % at 10 µM. resazurin fluorescence viability;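 further: promastigotes grown with compound for 44 hours at 28 °C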
PfGluPho inh – PfG6PD (Plasmodium falciparum) enzyme inhibition | AID 504690 | PfGluPho enzyme, NADPH resazurin-diaphorase fluorescence | inhibition, % at 20 µM | 350,000 compounds, 0.78% hits;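 active means inhibition reaching at least a set limit at 20 µM in the primary screen, cut at about 59% in these data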;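 further: 0% = DMSO wells with substrate and 100% = DMSO wells lacking glucose-6-phosphate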
Redox H2O2 prof – compounds producing H2O2 with reducing agent – biochemical, NIH compound library profiling, artefact control for MLSCN library redox annotation, primary screen; DTT-dependent redox cycling H2O2, phenol red/HRP absorbance; 100% = 100 µM peroxide control, 0% = buffer; activation, % at 10 µM; 200,000 compounds, 0.03% hits; AID 878;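 active means activation of at least 50% relative to the plate's high and low controls in the primary single-dose screen; inactive means activation below 50%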;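 further: compound incubated with DTT at 0.8 mM final as the reducing agent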
G6PDH CS – L. mesenteroides G6PDH inhibition counter-screen | Purified L. mesenteroides G6PDH, diaphorase/resazurin coupled fluorescence, 45 min | inhibition, % at 5 µM | 200,000 compounds, 0.12% hits | AID 1020
* marks the source's active call; other numbers are inactive results; nt = no result given. This is one part of a sample in which hits are shown more often than they occur. Unless noted, no stated cut-off is given here; in the data, active means inhibition above about 50%; inactive means the rest.

SMILES	Diaph act CS	Diaphorase inh	L major viab	PfGluPho inh	Redox H2O2 prof	G6PDH CS
CCc1ccc2[nH]c(=O)c(C3C(C#N)=C(N)Oc4c3ccc3cccnc43)cc2c1 (stereo not given)	0.5	51.6*	10.1	-1.6	-6.2	9.9
Cc1nc2ccc(NC(=O)c3ccc(S(=O)(=O)N(C)c4ccccc4)cc3)cc2s1	0.7	25.1	99.5*	45.4	-0.2	13.1
CC(=O)Oc1ccc(C(=O)NCc2ccco2)cc1	nt	nt	nt	0.6	nt	nt
Brc1ccc(-c2nnc3sc(CNC4CCCC4)cn23)cc1	0.9	5.2	91.3*	7.5	1.7	9.3
C/C(=N\Nc1nc(C)cc(C)n1)c1ccc(N2CCOCC2)cc1	1	0.1	-7.7	14.8	0.1	-3.3
CN(C)NC(=O)c1cccc(Cl)c1	nt	nt	nt	2.6	nt	nt
Cc1c(C#N)c(NC(=O)CCl)n(Cc2ccc(F)cc2)c1C	1	-1.1	92.3*	-8.0	-1.7	2.0
OCCN1CCN(CC#CCn2c3ccccc3c3ccccc32)CC1	0.8	19.5	63.6*	-4.1	-2.1	4.9
OC(COCC1COc2ccccc2O1)CN1CCN(c2ccccn2)CC1 (stereo not given)	0.9	12.1	70.4*	-8.5	14.6	-0.3
Cc1cccc(C)c1NC(=O)COC(=O)c1c2c(nc3ccccc13)/C(=C\c1ccc3c(c1)OCO3)CCC2	0.3	69.8*	83.0*	-7.8	1.1	4.1
COc1ccc(OC)c(NC(=O)c2ccccc2N(Cc2ccccc2)S(C)(=O)=O)c1	0.9	6.4	79.8*	-11.5	-0.7	16.6
CCN1CCN(C(=O)C(C)Nc2cc(Cl)c(OC)cc2OC)CC1 (stereo not given)	0.7	32.5	0.9	9.2	-0.6	32.6
Cc1ccc(S(=O)(=O)N(CC(=O)NCCSCc2ccco2)c2ccc(F)cc2)cc1	0.8	16.0	31.1	nt	0.4	4.1
CCOC(=O)c1cccc(NC(=O)C2CCN(S(=O)(=O)c3cccs3)CC2)c1	0.9	12.0	8.6	-0.8	0.0	2.6
COc1ccc(Nc2nnc(-c3ccc(C)cc3)c3ccccc23)cc1C(=O)N1CCCCC1	0.7	27.8	65.7*	0.3	-0.1	3.6
CC1CCN(c2nc3ccccc3nc2N2CCC(C)CC2)CC1	0.9	11.3	-7.2	nt	0.3	-3.8
CCOC(=O)C1CCCN(C/C=C/c2ccccc2[N+](=O)[O-])C1 (stereo not given)	0.9	14.4	84.9*	-17.6	-4.0	0.4
Cc1cc(/C=N\NC(=O)CC(=O)NC2CCCCC2)c(C)n1-c1ccc(Cl)cc1	0.7	31.9	-4.5	-14.3	-1.4	-26.5
Fc1ccc(NCc2nnc(SCc3nnc(-c4ccccc4)o3)n2CC2CCCO2)cc1 (stereo not given)	0.9	11.3	-3.2	-5.3	-3.7	-8.8
O=S(=O)(NCCS(=O)(=O)N1CCN(c2ccccc2)CC1)c1ccccc1	nt	nt	nt	-5.7	nt	nt
COc1cc2c3c(c1)C1(C(=O)N3C(C)(C)C=C2C)C(C#N)=C(N)Oc2cc(C)oc(=O)c21 (stereo not given)	0.8	23.8	-6.1	-16.2	-0.1	9.6
Cc1ccc(CN2CCN(CC(=O)N=Nc3c(O)[nH]c4ccccc34)CC2)cc1	0.9	9.6	100.1*	3.4	3.4	-24.4
CCN(CC)CCCNc1nc(-c2ccccc2)nc2ccccc12	1	3.8	71.6*	4.0	1.0	-0.2
CC(=O)NC(c1ccc(Cl)cc1)c1c(O)ccc2ccc(O)cc12 (stereo not given)	0.7	26.3	44.1	38.7	-1.5	54.1*
CCOc1ccc(NC(=O)CCN2CCN(S(=O)(=O)c3cc(Cl)ccc3OC)CC2)cc1	0.8	16.4	98.9*	7.1	-0.4	-23.2
SMILES	Diaph act CS	Diaphorase inh	L major viab	PfGluPho inh	Redox H2O2 prof	G6PDH CS
COc1ccc(C(=O)CCN2CCCCCC2)cc1	0.9	7.1	85.2*	3.1	-1.0	-4.7
Cc1cccc2cc(CN(Cc3nnnn3C3CCCCC3)C3CCCC3)c3nnnn3c12	0.8	20.0	50.2*	9.6	1.9	4.0
CCOC(=O)c1sc2ncnc(N3CCN(C)CC3)c2c1C	1	4.8	12.5	-6.5	-1.9	18.3
CCn1c(SCC(=O)N2c3ccccc3CC2C)nnc1-c1ccco1 (stereo not given)	nt	nt	0.4	44.7	0.6	nt
O=C(COC(=O)c1cc(S(=O)(=O)N2CCOCC2)c(Cl)cc1Cl)c1ccc[nH]1	nt	nt	nt	12.5	nt	nt
c1ccc(-c2nnc(-c3ccccn3)nc2NC2CCCCC2)cc1	1	4.8	100.3*	-13.4	9.5	-9.9
O=C1c2cccc3cc([N+](=O)[O-])cc(c23)C(=O)N1c1nncs1	nt	nt	nt	-4.0	nt	nt
CC(C)C(O)P(=O)(OCc1ccccc1)c1ccc(N(C)C)cc1 (stereo not given)	0.9	5.8	-6.1	-4.6	0.0	5.9
Cc1ccc(NC(=O)c2cccs2)cc1NC(=O)c1ccco1	1	0.4	1.9	18.7	-0.4	0.1
Cc1ccc(S(=O)(=O)/N=C2\SC(CC(=O)Nc3ccc(F)cc3)C(=O)N2c2ccccc2)cc1 (stereo not given)	0.9	6.4	63.4*	14.5	-0.3	11.9
Cc1onc(-c2c(F)cccc2Cl)c1C(=O)O/N=C(\N)c1ccc([N+](=O)[O-])o1	nt	nt	nt	18.7	nt	nt
COc1cc(CNCc2ccccn2)ccc1OCc1ccccc1Cl	1	-3.0	94.3*	-11.0	-0.1	8.2
COc1ccc(/C=C/C(=O)c2ccc(O)cc2)cc1COc1ccc(F)cc1	0.9	14.9	97.2*	8.2	2.7	11.1
O=C(/C=C/c1ccc(Cl)cc1Cl)N(Cc1ccc(Cl)cc1)C1CCS(=O)(=O)C1 (stereo not given)	0.9	11.8	87.8*	14.0	2.7	10.5
Cc1ccc(OCCCn2ccnc2)c([N+](=O)[O-])c1	0.9	13.5	72.1*	-0.7	-0.2	5.7
Cc1ccc(OCC(=O)Nc2ccc3c(c2)OCO3)cc1C	0.9	14.6	-6.5	-6.9	-1.0	22.3
CC1CCCN(C(=O)CNS(=O)(=O)c2cccs2)C1 (stereo not given)	nt	nt	nt	-7.9	nt	nt
COc1cccc(NC(=S)N(CCCN2CCCC(C)C2)Cc2cccs2)c1 (stereo not given)	0.9	7.1	99.7*	7.6	-1.7	8.2
OC(COc1c(F)cc(Br)cc1F)CN1CCOCC1 (stereo not given)	nt	nt	nt	3.2	nt	nt
COc1ccc(CCN(C(=O)c2cccc(F)c2)C2CC(=O)N(c3ccc(OC)cc3)C2=O)cc1 (stereo not given)	0.8	15.3	72.4*	13.9	-2.8	-18.7
O=C(COC(=O)CNC(=O)c1ccc(Cl)cc1Cl)NC1CCCCCCC1	nt	nt	nt	0.2	nt	nt
Cc1ccc2[nH]c(=O)c(CN(CC3CCCO3)C(=S)Nc3ccccc3)cc2c1 (stereo not given)	0.9	7.7	54.3*	1.4	-0.3	7.1
Cc1ccc(-n2nc(-c3ccco3)cc2C(=O)O)cc1	nt	nt	nt	5.7	nt	nt
COc1ccccc1NC(=O)C1=C(C)Nc2nc(-c3cccs3)nn2C1c1cccnc1 (stereo not given)	0.8	17.0	96.9*	8.3	-1.5	6.6
CCC(CO)Oc1cc(NCc2ccccc2)c2ncn(C(C)C)c2c1 (stereo not given)	nt	nt	nt	8.8	nt	nt
CCN(c1ccccc1)S(=O)(=O)c1ccc(Cl)c(C(=O)NCCc2ccc(OC)cc2)c1	0.8	24.4	88.8*	-12.8	-0.7	16.5
